ChEMBL document CHEMBL5154735, “Interaction of A3 adenosine receptor ligands with the human multidrug transporter ABCG2” (Eur J Med Chem, 2022)
One block for each molecule: values may come before it.

Legend:
[1] = target: T1, ABCG2 (Homo sapiens, UniProt Q9UNQ0); assay: Activation of human ABCG2-mediated ATPase activity preincubated for 2 mins followed by ATP addition at 100 nM and measured after 20 mins by colorimetric assay relative to control; conditions: read-out: Activity
T1 sequence (Q9UNQ0 whole entry): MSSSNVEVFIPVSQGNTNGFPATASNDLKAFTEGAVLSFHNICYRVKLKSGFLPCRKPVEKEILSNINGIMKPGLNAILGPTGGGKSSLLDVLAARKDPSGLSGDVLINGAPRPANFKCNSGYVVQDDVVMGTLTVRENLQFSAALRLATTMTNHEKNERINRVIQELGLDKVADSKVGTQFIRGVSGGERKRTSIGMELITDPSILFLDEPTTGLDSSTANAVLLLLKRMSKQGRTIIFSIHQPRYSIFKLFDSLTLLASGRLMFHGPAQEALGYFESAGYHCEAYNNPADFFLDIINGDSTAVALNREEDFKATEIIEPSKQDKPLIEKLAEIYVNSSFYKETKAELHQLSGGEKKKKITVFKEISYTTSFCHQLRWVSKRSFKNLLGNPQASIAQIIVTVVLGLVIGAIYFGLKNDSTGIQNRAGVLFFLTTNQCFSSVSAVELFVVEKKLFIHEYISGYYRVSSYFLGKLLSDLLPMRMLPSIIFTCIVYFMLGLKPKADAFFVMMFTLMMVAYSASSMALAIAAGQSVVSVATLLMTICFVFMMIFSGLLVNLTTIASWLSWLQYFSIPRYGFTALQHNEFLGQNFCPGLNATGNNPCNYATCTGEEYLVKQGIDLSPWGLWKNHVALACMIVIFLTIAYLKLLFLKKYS
In short: (§1)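 Total membrane vesicles from High-Five insect cells expressing human ABCG2 (hypotonic lysis, differential centrifugation), 10 μg protein/tube, in MES-Tris pH 6.8 buffer with KCl, MgCl2, NaN3, EGTA, ouabain, DTT. Compound in DMSO added ± sodium orthovanadate (0.3 mM), DMSO control. Preincubated 2 min at 37°C, then 5 mM ATP, 20 min. SDS stop, Pi measured colorimetrically. Three independent experiments in duplicate, mean ± SE.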

[2] = target: T2, Broad substrate specificity ATP-binding cassette transporter ABCG2 (Homo sapiens, UniProt Q9UNQ0); assay: Activation of human ABCG2-mediated ATPase activity preincubated for 2 mins followed by ATP addition and measured after 20 mins by colorimetric assay; in short: as §1
T2 sequence (Q9UNQ0 whole entry): T1 sequence (Q9UNQ0 whole entry)

[3] = target: T1, ABCG2; assay: Inhibition of human ABCG2 in human R5 cells assessed as inhibition of mitoxantrone efflux at 10 uM measured by flow cytometric analysis relative to control; assay type: cell-based; conditions: probe mitoxantrone
In short: (§2)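 HEK293 cells transfected with full-length ABCG2 (R-5) or empty pcDNA vector, grown in MEM with 10% FBS and 2 mg/ml G418. Cells incubated in IMDM with 5% FBS, 5 μM mitoxantrone (final) ± compound, 37°C for 45 min. Washed in cold IMDM, resuspended in cold PBS with 1% BSA, read by flow cytometry.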

[4] = target: T2, Broad substrate specificity ATP-binding cassette transporter ABCG2; assay: Inhibition of human ABCG2 in human R5 cells assessed as inhibition of mitoxantrone efflux measured by flow cytometric analysis; assay type: cell-based; in short: as §2
[5] = target: T3, Adenosine receptor A3 (Homo sapiens, UniProt P0DMS8); assay: Binding affinity towards human adenosine A3 receptor
T3 sequence (P0DMS8 whole entry): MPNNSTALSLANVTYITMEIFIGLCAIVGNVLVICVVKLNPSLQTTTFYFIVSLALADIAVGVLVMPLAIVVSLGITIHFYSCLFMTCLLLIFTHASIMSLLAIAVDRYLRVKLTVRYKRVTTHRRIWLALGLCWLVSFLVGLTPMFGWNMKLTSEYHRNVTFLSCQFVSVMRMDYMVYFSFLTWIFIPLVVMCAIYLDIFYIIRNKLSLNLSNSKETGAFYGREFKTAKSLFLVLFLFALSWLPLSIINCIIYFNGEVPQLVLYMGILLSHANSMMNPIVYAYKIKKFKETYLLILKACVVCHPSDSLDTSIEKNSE

[6] = target: T4, Adenosine receptor A3 (Mus musculus, UniProt Q61618); assay: Binding affinity towards mouse adenosine A3 receptor
T4 sequence (Q61618 whole entry): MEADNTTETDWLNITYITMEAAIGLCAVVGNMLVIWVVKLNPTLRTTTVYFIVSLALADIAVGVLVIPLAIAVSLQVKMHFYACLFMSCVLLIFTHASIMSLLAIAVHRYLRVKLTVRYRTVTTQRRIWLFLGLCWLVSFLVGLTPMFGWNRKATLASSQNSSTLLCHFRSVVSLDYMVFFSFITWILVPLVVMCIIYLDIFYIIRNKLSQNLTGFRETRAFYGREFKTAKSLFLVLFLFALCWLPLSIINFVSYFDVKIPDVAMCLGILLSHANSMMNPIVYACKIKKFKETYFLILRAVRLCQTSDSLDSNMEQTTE

[7] = target: T1, ABCG2; assay: Effect on human ABCG2 transporter preincubated for 2 mins followed by ATP addition assessed as basal ATPase activity at 2.5 uM and measured after 20 mins by colorimetric assay relative to control; conditions: read-out: Activity; in short: as §1
[8] = target: T1, ABCG2; assay: Activation of human ABCG2-mediated ATPase activity preincubated for 2 mins followed by ATP addition at 10 uM and measured after 20 mins by colorimetric assay relative to control; conditions: read-out: Activity; in short: as §1
[9] = target: T1, ABCG2; assay: Effect on human ABCG2 transporter preincubated for 2 mins followed by ATP addition assessed as basal ATPase activity at 10 uM and measured after 20 mins by colorimetric assay relative to control; conditions: read-out: Activity; in short: as §1
[10] = target: T1, ABCG2; assay: Activation of human ABCG2-mediated ATPase activity preincubated for 2 mins followed by ATP addition at 2.5 uM and measured after 20 mins by colorimetric assay relative to control; conditions: read-out: Activity; in short: as §1
[11] = target: T2, Broad substrate specificity ATP-binding cassette transporter ABCG2; assay: Inhibition of human ABCG2-mediated ATPase activity preincubated for 2 mins followed by ATP addition and measured after 20 mins by colorimetric assay; in short: as §1
[12] = target: T1, ABCG2; assay: Inhibition of human ABCG2-mediated ATPase activity preincubated for 2 mins followed by ATP addition at 10 uM and measured after 20 mins by colorimetric assay relative to control; in short: as §1
[13] = target: T1, ABCG2; assay: Inhibition of human ABCG2-mediated ATPase activity preincubated for 2 mins followed by ATP addition at 2.5 uM and measured after 20 mins by colorimetric assay relative to control; in short: as §1
[14] = target: T1, ABCG2; assay: Activation of human ABCG2-mediated ATPase activity preincubated for 2 mins followed by ATP addition at 5 uM and measured after 20 mins by colorimetric assay relative to control; conditions: read-out: Activity; in short: as §1
[15] = target: T1, ABCG2; assay: Activation of human ABCG2-mediated ATPase activity preincubated for 2 mins followed by ATP addition at 0.5 uM and measured after 20 mins by colorimetric assay relative to control; conditions: read-out: Activity; in short: as §1

activity at 20 min, 0.1 µM [1]: 111%
EC50 [2]: 0.0132 µM
Ki [5]: 6.82 µM
SMILES: COc1cc(CCNC2=NC(C#Cc3ccc(Cl)s3)=NC3=NC=NC32)ccc1O (stereo not given)
inhibition at 10 µM [3]: 110%
IC50 [4]: 4.98 µM

activity at 20 min, 0.1 µM [1]: 77.3%
EC50 [2]: 0.0132 µM
Ki [6]: > 10 µM
SMILES: CCOC(=O)C12CC1[C@@H](n1ccc3c(NCCc4ccccc4)nc(C#Cc4ccccc4)nc31)[C@H](O)[C@@H]2O (single isomer, unassigned)
inhibition at 10 µM [3]: 92.6%
IC50 [4]: 0.44 µM

activity at 20 min, 2.5 µM [7]: ≤ 30%
activity at 20 min, 10 µM [8]: 64.2%
SMILES: CNC(=O)C12CC1[C@@H](n1cnc3cnc(C#Cc4ccc(F)c(F)c4)nc31)[C@H](O)[C@@H]2O (single isomer, unassigned)

activity at 20 min, 10 µM [9]: ≤ 30%
activity at 20 min, 2.5 µM [10]: 49.3%
SMILES: CNC(=O)C12CC1[C@@H](n1cnc3c(NCc4cccc(Cl)c4)nc(C#Cc4cccc(Cl)c4)nc31)[C@H](O)[C@@H]2O (single isomer, unassigned)

activity at 20 min, 10 µM [9]: ≤ 30%
activity at 20 min, 2.5 µM [10]: 51.3%
SMILES: CNC(=O)C12CC1[C@@H](n1cnc3c(NCc4cccc(Cl)c4)nc(C#Cc4ccccc4)nc31)[C@H](O)[C@@H]2O (single isomer, unassigned)

activity at 20 min, 2.5 µM [7]: ≤ 30%
activity at 20 min, 10 µM [9]: ≤ 30%
SMILES: OCC12CC1[C@@H](n1cnc3c(NCc4cccc(-n5cc(-c6ccc(F)c(F)c6)nn5)c4)nc(C#Cc4ccc(F)cc4)nc31)[C@H](O)[C@@H]2O (single isomer, unassigned)

IC50 [11]: 2.59 µM
inhibition at 20 min, 10 µM [12]: 74.7%
inhibition at 20 min, 2.5 µM [13]: 54.4%
SMILES: CNC(=O)C12CC1[C@@H](n1cnc3c(NCc4cccc(-n5cc(-c6ccc(F)c(F)c6)nn5)c4)nc(C#Cc4ccc(F)cc4)nc31)[C@H](O)[C@@H]2O (single isomer, unassigned)
inhibition at 10 µM [3]: 102%

IC50 [11]: 2.57 µM
inhibition at 20 min, 2.5 µM [13]: 43.5%
SMILES: CNC(=O)C12CC1[C@@H](n1cnc3c(NCc4cccc(-n5cc(-c6ccc(F)c(F)c6)nn5)c4)nc(C#Cc4ccc(F)c(F)c4)nc31)[C@H](O)[C@@H]2O (single isomer, unassigned)
inhibition at 10 µM [3]: 92.5%

activity at 20 min, 2.5 µM [7]: ≤ 30%
inhibition at 20 min, 10 µM [12]: 44.5%
SMILES: CNC(=O)C12CC1[C@@H](n1cnc3c(NCc4cccc(-n5cc(-c6ccc(F)c(F)c6)nn5)c4)nc(C#Cc4ccc(C(F)(F)F)cc4)nc31)[C@H](O)[C@@H]2O (single isomer, unassigned)

activity at 20 min, 2.5 µM [7]: ≤ 30%
activity at 20 min, 10 µM [9]: ≤ 30%
SMILES: OCC12CC1[C@@H](n1cnc3c(NCc4cccc(-n5cc(-c6ccc(F)c(F)c6)nn5)c4)nc(C#Cc4ccc(F)c(F)c4)nc31)[C@H](O)[C@@H]2O (single isomer, unassigned)

EC50 [2]: 0.016 µM
activity at 20 min, 10 µM [8]: 46.7%
activity at 20 min, 2.5 µM [10]: 111%
SMILES: CNC(=O)C12CC1[C@@H](n1cnc3c(NC4CC4c4ccc(F)c(F)c4)nc(C#Cc4cccc(F)c4)nc31)[C@H](O)[C@@H]2O (single isomer, unassigned)
inhibition at 10 µM [3]: 100%

activity at 20 min, 0.1 µM [1]: 74.2%
EC50 [2]: 0.0243 µM
Ki [5]: ≥ 0.099 µM
SMILES: CCOC(=O)C12CC1[C@@H](n1ccc3c(NCCCc4ccc(OC)c(O)c4)nc(C#Cc4ccc(Cl)s4)nc31)[C@H](O)[C@@H]2O (single isomer, unassigned)
inhibition at 10 µM [3]: 109%
IC50 [4]: 0.6 µM

inhibition at 20 min, 10 µM [12]: 49.4%
inhibition at 20 min, 2.5 µM [13]: 44.7%
SMILES: CNC(=O)C12CC1[C@@H](n1cnc3c(NCc4cccc(-n5cc(-c6ccc(F)c(F)c6)nn5)c4)nc(C#Cc4cc(F)cc(F)c4)nc31)[C@H](O)[C@@H]2O (single isomer, unassigned)

Ki [5]: ≥ 0.099 µM
activity at 20 min, 10 µM [8]: 72.6%
activity at 20 min, 2.5 µM [10]: 49.6%
SMILES: CNC(=O)C12CC1[C@@H](n1cnc3c(C)nc(C#Cc4ccc(F)c(F)c4)nc31)[C@H](O)[C@@H]2O (single isomer, unassigned)

EC50 [2]: 0.08 µM
activity at 20 min, 5 µM [14]: 56.8%
activity at 20 min, 0.5 µM [15]: 74.4%
SMILES: CNC(=O)C12CC1[C@@H](n1cnc3c(NCc4cccc(Cl)c4)nc(C#Cc4ccc(F)c(F)c4)nc31)[C@H](O)[C@@H]2O (single isomer, unassigned)
inhibition at 10 µM [3]: 99.2%

activity at 20 min, 10 µM [8]: 49.3%
activity at 20 min, 2.5 µM [10]: 60.3%
SMILES: CNC(=O)C12CC1[C@@H](n1cnc3c(NCc4cccc(Cl)c4)nc(C#Cc4ccc(F)cc4)nc31)[C@H](O)[C@@H]2O (single isomer, unassigned)

activity at 20 min, 2.5 µM [7]: ≤ 30%
inhibition at 20 min, 10 µM [12]: 57.1%
SMILES: CNC(=O)C12CC1[C@@H](n1cnc3c(NCc4cccc(-n5cc(-c6ccc(F)c(F)c6)nn5)c4)nc(C#Cc4ccc(F)cc4F)nc31)[C@H](O)[C@@H]2O (single isomer, unassigned)

IC50 [11]: 4.01 µM
inhibition at 20 min, 10 µM [12]: 48.9%
inhibition at 20 min, 2.5 µM [13]: 38.9%
SMILES: CNC(=O)C12CC1[C@@H](n1cnc3c(NCc4cccc(-n5cc(-c6ccc(F)c(F)c6)nn5)c4)nc(C#Cc4cc(F)c(F)c(F)c4)nc31)[C@H](O)[C@@H]2O (single isomer, unassigned)
inhibition at 10 µM [3]: 105%
